One data set has as its target T1, Thromboxane A2 receptor (Homo sapiens, UniProt P21731).
T1 sequence (P21731 whole entry): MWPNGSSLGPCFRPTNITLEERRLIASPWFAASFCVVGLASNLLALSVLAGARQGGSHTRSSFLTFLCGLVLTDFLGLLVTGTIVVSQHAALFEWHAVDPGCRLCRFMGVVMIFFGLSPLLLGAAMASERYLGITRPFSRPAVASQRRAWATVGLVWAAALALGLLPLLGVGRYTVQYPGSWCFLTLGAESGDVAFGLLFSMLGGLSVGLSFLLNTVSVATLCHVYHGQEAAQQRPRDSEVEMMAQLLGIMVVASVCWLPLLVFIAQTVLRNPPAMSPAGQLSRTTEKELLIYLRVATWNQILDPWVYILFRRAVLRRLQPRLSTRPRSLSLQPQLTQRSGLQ
Description: Antagonist activity at TXA2 receptor (unknown origin) by FRET assay.

The target of data set [1] is T2, Prostaglandin D2 receptor 2 (Mus musculus, UniProt Q9Z2J6).
T2 sequence (Q9Z2J6 whole entry): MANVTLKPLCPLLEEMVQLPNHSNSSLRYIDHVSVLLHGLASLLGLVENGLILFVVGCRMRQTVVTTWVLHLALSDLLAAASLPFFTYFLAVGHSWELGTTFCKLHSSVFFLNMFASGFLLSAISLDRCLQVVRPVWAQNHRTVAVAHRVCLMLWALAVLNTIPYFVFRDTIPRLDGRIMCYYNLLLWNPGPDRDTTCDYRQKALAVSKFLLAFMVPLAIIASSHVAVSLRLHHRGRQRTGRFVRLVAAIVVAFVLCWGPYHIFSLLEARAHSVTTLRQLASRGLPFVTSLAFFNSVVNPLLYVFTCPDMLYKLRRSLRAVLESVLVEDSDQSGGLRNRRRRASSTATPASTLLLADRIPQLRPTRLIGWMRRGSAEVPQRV
In words: Inhibition of mouse CRTH2 receptor.

In data set [2] the target is Voltage-gated inwardly rectifying potassium channel KCNH2 (Homo sapiens, UniProt Q12809). In words: Inhibition of human ERG channel at 33 uM.
Chain of Voltage-gated inwardly rectifying potassium channel KCNH2 (Q12809 whole entry): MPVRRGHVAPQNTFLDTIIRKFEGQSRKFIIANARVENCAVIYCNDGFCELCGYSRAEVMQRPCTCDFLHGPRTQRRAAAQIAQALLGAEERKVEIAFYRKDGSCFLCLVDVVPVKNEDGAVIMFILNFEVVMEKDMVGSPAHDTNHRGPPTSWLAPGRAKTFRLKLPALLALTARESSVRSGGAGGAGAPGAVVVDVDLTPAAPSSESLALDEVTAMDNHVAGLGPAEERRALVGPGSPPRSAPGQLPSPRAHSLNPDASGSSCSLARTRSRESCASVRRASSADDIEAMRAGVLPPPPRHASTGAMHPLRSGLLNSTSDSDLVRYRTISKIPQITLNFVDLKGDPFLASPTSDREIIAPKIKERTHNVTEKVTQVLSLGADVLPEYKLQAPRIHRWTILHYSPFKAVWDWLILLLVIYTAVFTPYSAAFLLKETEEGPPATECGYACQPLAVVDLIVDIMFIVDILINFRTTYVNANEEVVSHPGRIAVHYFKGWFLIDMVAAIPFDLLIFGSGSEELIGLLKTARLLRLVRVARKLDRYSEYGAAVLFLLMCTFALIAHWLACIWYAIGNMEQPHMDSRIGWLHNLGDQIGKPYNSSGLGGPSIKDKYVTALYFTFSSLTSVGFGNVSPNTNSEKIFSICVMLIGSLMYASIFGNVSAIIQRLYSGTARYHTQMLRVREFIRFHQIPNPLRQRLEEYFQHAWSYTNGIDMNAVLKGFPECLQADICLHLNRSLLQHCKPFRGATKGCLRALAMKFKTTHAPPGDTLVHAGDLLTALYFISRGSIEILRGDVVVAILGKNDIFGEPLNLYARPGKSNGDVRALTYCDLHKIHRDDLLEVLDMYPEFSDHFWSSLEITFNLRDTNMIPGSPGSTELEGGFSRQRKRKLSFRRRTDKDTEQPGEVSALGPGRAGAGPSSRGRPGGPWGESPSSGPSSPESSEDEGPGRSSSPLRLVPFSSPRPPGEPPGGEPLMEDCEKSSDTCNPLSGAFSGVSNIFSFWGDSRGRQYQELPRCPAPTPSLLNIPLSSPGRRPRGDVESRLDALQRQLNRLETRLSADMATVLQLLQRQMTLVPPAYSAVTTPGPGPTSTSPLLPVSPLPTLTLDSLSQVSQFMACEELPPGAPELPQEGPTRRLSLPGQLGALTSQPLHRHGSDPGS
The next data set addresses Cytochrome P450 2D6 (Homo sapiens, UniProt P10635). Description: Inhibition of CYP2D6 (unknown origin). Format: ADME.
For the next data set, the target named is T3, Cytochrome P450 1A2 (Homo sapiens, UniProt P05177).
T3 sequence (P05177 whole entry): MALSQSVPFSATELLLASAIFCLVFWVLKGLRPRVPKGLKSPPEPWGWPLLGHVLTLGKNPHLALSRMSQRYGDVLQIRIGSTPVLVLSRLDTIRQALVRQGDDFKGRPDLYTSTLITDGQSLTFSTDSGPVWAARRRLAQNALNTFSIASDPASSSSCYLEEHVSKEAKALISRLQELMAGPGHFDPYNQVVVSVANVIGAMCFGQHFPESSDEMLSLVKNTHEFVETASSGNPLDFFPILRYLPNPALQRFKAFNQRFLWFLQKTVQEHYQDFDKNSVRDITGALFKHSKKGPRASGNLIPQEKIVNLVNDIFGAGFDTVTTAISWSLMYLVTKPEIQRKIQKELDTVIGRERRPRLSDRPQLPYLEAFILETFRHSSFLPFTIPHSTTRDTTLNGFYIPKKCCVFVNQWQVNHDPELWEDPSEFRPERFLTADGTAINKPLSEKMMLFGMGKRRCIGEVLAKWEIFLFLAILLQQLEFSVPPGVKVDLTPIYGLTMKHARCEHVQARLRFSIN
Description: Inhibition of CYP1A2 (unknown origin). The data set is classed as ADME.

In data set [3] the test system is Ovis aries. In words: Inhibition of allergen-induced mucociliary clearance in sheep assessed as tracheal mucus velocity at 3 mg/kg, iv measured at 4 hrs (reference value: 47%). The data set is classed as functional. The settings on record: Trachea. Put shortly: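 Five sheep received 3 mg/kg iv around allergen challenge. Tracheal mucus velocity measured at 4 h and 8 h and expressed as % of baseline.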

Data set [4] concerns Ovis aries. In words: Inhibition of Ascaris-induced airway bronchoconstriction in sheep assessed as inhibition of late phase allergic airway bronchoconstriction at 1 mg/kg, iv qd for 7 days. Format: functional, organism-based. Also noted: dose 1 mg/kg. Put shortly: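 Sheep given 1 mg/kg iv once daily for 7 days before Ascaris suum allergen challenge. Early and late responses read as airway resistance above baseline, compared with each animal's historical untreated values. After the AHR measurement, three bronchi per sheep were lavaged for cell counts.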

Data set [5] concerns Ovis aries. Description: Inhibition of carbachol-induced airway hyperresponsiveness in sheep at 3 mg/kg, iv bid. On the set-up: dose 3 mg/kg. Format: functional, organism-based.
For data set [6], the system named is Ovis aries. Description: Inhibition of Ascaris-induced airway bronchoconstriction in sheep assessed as inhibition of late phase allergic airway bronchoconstriction at 3 mg/kg, iv bid. Format: functional, organism-based. On the set-up: dose 3 mg/kg.
Data set [7] concerns Mus musculus. Description: Antiallergic activity in house dust mite-induced allergic airway disease BALB/c mouse model assessed as reduction in eosinophil level in bronchoalveolar lavage fluid at 40 mg/kg, po after 72 hrs of HDM challenge. On the set-up: dose 40 mg/kg. Particulars: Lung. The data set is classed as functional, organism-based. Put shortly: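 BALB/c mice given house dust mite intratracheally via a catheter passed through the vocal cords. Test article 40 mg/kg orally once daily; dexamethasone 1 mg/kg ip once daily as reference. Total and differential BAL cells (eosinophils, macrophages, lymphocytes, neutrophils) counted 72 h after HDM challenge. Mean ± SEM, Mann–Whitney U test.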

Data set [8] deals with Mus musculus. In words: Antiallergic inflammatory activity in oxazolone induced contact hypersensitivity mouse model assessed as reduction ear swelling at 3 mg/kg, po prior to oxazolone and 7 hrs post challenge measured after 24 hrs. Format: functional. Put shortly:
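Mice sensitized on the shaved abdomen with 2% oxazolone in ethanol one week before challenge. Dosed orally 1 h before the left ear was challenged with 10 μL of 2% oxazolone (ethanol on the right ear as control), then redosed 7 h after challenge. Ear thickness measured by micrometer; swelling taken as 24 h post-challenge minus pre-challenge thickness. Unpaired t test.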

A short description of data set [9]: Oral bioavailability in dog at 10 mg/kg. The data set is classed as ADME, organism-based, Canis lupus familiaris. Particulars: in vivo.
The nature of data set [10]: Oral bioavailability in rat at 10 mg/kg. The data set is classed as ADME, organism-based. The settings on record: in vivo.
A short description of data set [11]: Cmax in monkey at 10 mg/kg, po. Format: ADME, organism-based, Macaca mulatta. On the set-up: dose 10 mg/kg, route oral. Particulars: rhesus monkey, in vivo. Put shortly:
(§1)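 Single intravenous dose of 2 mg/kg and single oral dose of 10 mg/kg, given separately, in rat, dog and monkey. Clearance and half-life taken from the iv arm; Cmax from the oral arm.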

A short description of data set [12]: Cmax in rat at 10 mg/kg, po. Particulars: in vivo. Format: ADME, organism-based. On the set-up: dose 10 mg/kg, route oral. In short, it runs like this: as §1
Data set [13] can be described thus: Volume of distribution at steady state in dog at 2 mg/kg, iv. Format: ADME, organism-based, Canis lupus familiaris. The settings on record: in vivo, read-out: Vdss. On the set-up: dose 2 mg/kg, route intravenous.
The nature of data set [14]: Half life in dog at 2 mg/kg, iv. The settings on record: in vivo. The data set is classed as ADME, organism-based, Canis lupus familiaris. On the set-up: dose 2 mg/kg, route intravenous. Put shortly:
as §1

Data set [15] is described as follows: Half life in rat at 2 mg/kg, iv. Format: ADME, organism-based. On the set-up: dose 2 mg/kg, route intravenous. Particulars: in vivo. In short, it runs like this: as §1
The nature of data set [16]: Clearance in dog at 2 mg/kg, iv. Format: ADME, organism-based, Canis lupus familiaris. On the set-up: dose 2 mg/kg, route intravenous. Particulars: in vivo. In short, it runs like this:
as §1

The nature of data set [17]: Permeability in human Caco2 cells at pH 6.5. The settings on record: Caco-2, pH 6.5. Background: Caco-2 cells form a polarised layer with tight junctions and transporters.

The source made the active and inactive calls. No cut-off for these calls is given here.

Chain of Cytochrome P450 2D6 (P10635 whole entry): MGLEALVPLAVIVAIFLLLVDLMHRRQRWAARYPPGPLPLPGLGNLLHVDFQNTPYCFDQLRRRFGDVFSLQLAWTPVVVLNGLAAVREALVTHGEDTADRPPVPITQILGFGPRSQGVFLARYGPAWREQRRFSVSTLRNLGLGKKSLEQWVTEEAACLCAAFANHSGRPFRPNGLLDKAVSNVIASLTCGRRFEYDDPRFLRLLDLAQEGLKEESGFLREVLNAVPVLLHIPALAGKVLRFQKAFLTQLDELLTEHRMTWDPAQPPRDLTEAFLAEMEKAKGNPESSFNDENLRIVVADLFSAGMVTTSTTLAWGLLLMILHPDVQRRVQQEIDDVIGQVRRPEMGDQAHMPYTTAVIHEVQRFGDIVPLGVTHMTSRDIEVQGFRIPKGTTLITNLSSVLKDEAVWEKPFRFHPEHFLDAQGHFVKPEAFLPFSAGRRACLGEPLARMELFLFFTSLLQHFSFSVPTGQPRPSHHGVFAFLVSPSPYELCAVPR

In general, IC50 refers to the midpoint of a concentration-inhibition curve. In general, inhibition in vivo refers to the relative decrease from the control value, in per cent. One may read the bioavailability as the share of a dose that reaches the circulation, judged against a reference dose that is usually intravenous. Usually Cmax stands for the peak of the concentration-time curve. What is called half-life is how long it takes for the measured level to halve. In general, clearance refers to a measure of how efficiently the substance is removed, as volume per time. Usually Papp stands for the rate of passage across a membrane or cell layer, normalised by area and donor concentration. Regarding `Cc1c(-c2cn(C(C)C)c(=O)c3ccccc23)c2cc(F)ccc2n1CC(=O)O`, the IC50 is greater than 1000 nM on Thromboxane A2 receptor, 4 nM in [1], greater than 100 µM on Cytochrome P450 2D6 and greater than 100 µM at Cytochrome P450 1A2. Besides, the “inhibition (INH)” value in data set [2] was “Not Active”. Further, the results for the inhibition in vivo at 3 mg/kg in the data set on Ovis aries [3] and in the data set on Mus musculus [8] were 70% and 50.5%, respectively. The inhibition result with Ovis aries [4], with Ovis aries [5], with Ovis aries [6] and in the data set on Mus musculus [7] was “Active” throughout. The bioavailability in data set [9] was determined as 32%; in data set [10], 20%. The Cmax in [11] came to 2970 ng/mL; in [12], 253 ng/mL. Moreover, the Vd in [13] turned out to be 0.7 L/kg. For the same molecule, the half-life was 204 min in data set [14] and 162 min in data set [15]. The clearance in [16] was 5.6 mL/min/kg. Moreover, the Papp in data set [17] was determined as 2.7 ×10⁻⁶ cm/s.
